Data: article PMC8026699 (Cancer research, 2021)

Assays:
[1] = tested on: MDA-MB-468 tumors; experiment: MDA-MB-468 tumor xenograft growth; assay type: in vivo, mouse; conditions: MDA-MB-468 (ACSS2 high), 100 mpk daily PO
Outline: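 Female NSG mice, 5–6 weeks old, received subcutaneous PBS:Matrigel grafts: BT474 at 1×10^6 (with a 60-day 17β-estradiol pellet at the neck), MDA-MB-468 at 5×10^6, or WHIM12 PDX cells at 2×10^6. Once tumors established, mice were randomized to daily IP or oral gavage. Arms: vehicle (10% DMSO, 20% solutol, 70% water with 0.5% Tween20) or 100 mg/kg test compound. Calipers thrice weekly; volume (L × W²)/2.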

[2] = tested on: Brpkp110 cells; experiment: 13C6-glucose dependent palmitate synthesis in Brpkp110 cells; assay type: cell-based, mouse; conditions: Brpkp110, normoxia, 10% dialyzed FBS
Outline: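 Cells grown 4 h under normoxia in SMEM with 10% dialyzed FBS and 5.5 mM uniformly labeled 13C6-glucose. Lipids extracted with methanol/chloroform/PBS and saponified in 0.3 M KOH in 90% methanol at 70°C for 1 h. Fatty acids recovered into hexane and palmitate labeling measured by C18 reverse-phase LC-MS.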

[3] = tested on: BT474, MDA-MB-468, and WHIM12 tumors; experiment: Heavy acetate stable isotope tracing in tumors; assay type: in vivo, mouse
Outline: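 Tumor-bearing mice received 2% D3- or 13C2-acetate in drinking water for two days, plus a 2 g/kg IP heavy-acetate bolus 90 min before sacrifice. Tumors excised under anesthesia and flash-frozen. Extraction at 40 mg/mL in methanol/acetonitrile/water (5:3:2) by bead homogenization, cleared twice. Citrate labeling analysed by HILIC LC-MS.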

SMILES: CCn1c(C(O)(c2ccccc2)c2ccccc2)nc2ccc(C(=O)NC[C@@H](C)O)cc21 [VY-3-135, (R)-1-ethyl-2-(hydroxydiphenylmethyl)-N-(2-hydroxypropyl)-1H-benzo[d]imidazole-6-carboxamide]
- tumor growth [1]: repressed
- 13C6-glucose dependent palmitate synthesis [2]: did not affect
- D3-acetate labeling of citrate in MDA-MB-468 tumors ([3]; MDA-MB-468 tumors): increase in D3-acetate labeling of citrate
- D3-acetate or 13C2-acetate labeling of citrate in tumors ([3]; readout of ACSS1): did not observe any inhibitory effect
